The values that follow come from ChEMBL document CHEMBL1138317, “Antibacterial oxazolidinones possessing a novel C-5 side chain. (5R)-trans-3-[3-Fluoro-4- (1-oxotetrahydrothiopyran-4-yl)phenyl]-2- oxooxazolidine-5-carboxylic acid amide (PF-00422602), a new lead compound” (J Med Chem, 2007).

Molecules are shown by their SMILES. ≈ marks a conversion by molar mass, not a printed value.

As a reminder, the IC50 is the concentration at which inhibition is half-maximal. For orientation: MIC90 means the lowest concentration that inhibits either 90% of growth or 90% of the strains tested, depending on the study. Low values mean greater potency, high ones weaker potency. For orientation: bioavailability means the share of a dose that reaches the circulation, judged against a reference dose that is usually intravenous. A higher bioavailability goes with good availability. For orientation: Cmax means the maximum level reached in the sampled fluid or tissue. One may read the clearance as the volume of plasma or blood freed of the substance per unit of time. Low values mean a low capacity for elimination, high ones a high capacity for elimination. Broadly, the AUC is concentration integrated over time. As usually defined, the half-life is how long it takes for the measured level to halve. The low end stands for rapid decline, the high end for slow decline.

For data set [1], the system named is Streptococcus pneumoniae. The data set is described as follows: Antibacterial activity against levofloxacin-penicillin-resistant Streptococcus pneumoniae SV1 SP3 by microbroth technology. In kind it is functional. Summed up:
(§1)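 Drug-resistant panel strains (levofloxacin/oxacillin-resistant S. aureus, levofloxacin/penicillin-resistant S. pneumoniae, vancomycin-resistant E. faecalis and E. faecium). Broth microdilution MIC in µg/mL; value reported as MIC90 across the strains of each resistant group.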
(Dilution methods test growth across graded concentrations, often in twofold steps.)

In data set [2] the target is T1, Amine oxidase [flavin-containing] A (Homo sapiens, UniProt P21397).
T1 sequence (P21397 whole entry): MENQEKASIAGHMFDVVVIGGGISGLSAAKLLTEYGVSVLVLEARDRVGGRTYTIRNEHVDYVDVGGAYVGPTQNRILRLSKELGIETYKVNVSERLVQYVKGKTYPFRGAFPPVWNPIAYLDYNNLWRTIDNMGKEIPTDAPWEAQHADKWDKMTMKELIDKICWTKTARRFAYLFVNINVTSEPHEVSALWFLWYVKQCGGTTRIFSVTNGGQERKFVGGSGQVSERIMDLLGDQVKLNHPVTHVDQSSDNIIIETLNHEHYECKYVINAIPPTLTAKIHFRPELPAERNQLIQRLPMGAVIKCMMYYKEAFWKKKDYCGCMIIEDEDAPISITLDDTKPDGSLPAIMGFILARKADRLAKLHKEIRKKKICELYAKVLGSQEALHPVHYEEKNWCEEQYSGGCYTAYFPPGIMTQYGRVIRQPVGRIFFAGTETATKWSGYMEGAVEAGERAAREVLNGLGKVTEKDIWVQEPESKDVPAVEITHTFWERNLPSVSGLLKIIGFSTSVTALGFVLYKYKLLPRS
Kind of data set: Inhibition of human recombinant MAOA.

The subject of data set [3] is Staphylococcus aureus. The data set is described as follows: Antibacterial activity against Staphylococcus aureus UC76 in po dosed CD1 mouse systemic infection model assessed as mortality after 7 days. Format: functional.
Data set [4] relates to Staphylococcus aureus. The data set is described as follows: Antibacterial activity against levofloxacin-oxacillin-resistant Staphylococcus aureus UC76 SA1 by micro-broth technology. Format: functional. Put shortly:
as §1

Data set [5] concerns Haemophilus influenzae. Kind of data set: Antibacterial activity against Haemophilus influenzae by micro-broth technology. In kind it is functional. Put shortly: (§2)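 MIC determined by broth microdilution, reported in µg/mL.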
The test system of data set [6] is Escherichia coli. Kind of data set: Inhibition of protein synthesis in Escherichia coli by cell-free transcription-translation assay. Format: functional. Put shortly:
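E. coli cell-free coupled transcription/translation run in microtiter format with a luciferase reporter; luminescence was the read-out for protein synthesis.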

Data set [7] deals with Enterococcus faecium. The data set is described as follows: Antibacterial activity against vancomycin-resistant Enterococcus faecium by micro-broth technology. In kind it is functional. Put shortly: as §1
Data set [8] concerns Moraxella catarrhalis. Kind of data set: Antibacterial activity against Moraxella catarrhalis by microbroth technology. In kind it is functional. Put shortly: as §2
Data set [9] has as its system Enterococcus faecalis. Kind of data set: Antibacterial activity against vancomycin-resistant Enterococcus faecalis MGH2 EF1 by microbroth technology. Format: functional. Summed up:
as §1

Data set [10] in a line: Bioavailability in Sprague-Dawley rat at 20 mg/kg, po. In kind it is ADME, organism-based. The settings on record: Sprague-Dawley, in vivo.
Data set [11] in a line: Cmax in Sprague-Dawley rat at 20 mg/kg, po. In kind it is ADME, organism-based. On the set-up: dose 20 mg/kg, route oral. The settings on record: in vivo.
The nature of data set [12]: Volume of distribution at steady state in Sprague-Dawley rat at 10 mg/kg, iv. Also on record: dose 10 mg/kg, route intravenous. The settings on record: in vivo, read-out: Vdss. Format: ADME, organism-based.
Data set [13] in a line: Clearance in Sprague-Dawley rat at 10 mg/kg, iv. Format: ADME, organism-based. The settings on record: in vivo. On the set-up: dose 10 mg/kg, route intravenous.
Data set [14] is described as follows: AUC in Sprague-Dawley rat at 20 mg/kg, po. On the set-up: dose 20 mg/kg, route oral. The settings on record: Sprague-Dawley, plasma. Format: ADME, organism-based, Plasma.
Data set [15] is described as follows: Half life in Sprague-Dawley rat at 20 mg/kg, po. Also on record: dose 20 mg/kg, route oral. In kind it is ADME, organism-based. The settings on record: in vivo.

Turning to `NC(=O)[C@H]1CN(c2cc(F)c(C3CCS(=O)(=O)CC3)c(F)c2)C(=O)O1`, the MIC in data set [1] was 4 µg/mL (≈ 10.7 µM); in [4], 4 µg/mL (≈ 10.7 µM); in data set [5] it was over 8 µg/mL; in [7] it was 8 µg/mL (≈ 21.4 µM); in data set [8] it was over 8 µg/mL; in data set [9], 4 µg/mL (≈ 10.7 µM). Moreover, the values for the IC50 in [2] and in data set [6] were 293 µM and 6.28 µM, respectively. Besides, in data set [3], the PD50 stood at 15 mg/kg.
Consider `NC(=O)[C@H]1CN(c2ccc(N3CCOCC3)c(F)c2)C(=O)O1`, for which the MIC in data set [1] is 4 µg/mL (≈ 12.9 µM); in data set [4], 4 µg/mL (≈ 12.9 µM); in data set [5], over 8 µg/mL; in data set [7] it was 32 µg/mL (≈ 103 µM); in data set [8], over 8 µg/mL; in [9] it was 32 µg/mL (≈ 103 µM). Also, the IC50 in data set [2] was determined as 146 µM; in data set [6], 23 µM. The PD50 in data set [3] was determined as 8.22 mg/kg.
As to `NC(=O)[C@H]1CN(c2ccc(C3CCS(=O)(=O)CC3)c(F)c2)C(=O)O1`, the MIC90 in [1] is 2 µg/mL (≈ 5.61 µM); in data set [4], 2 µg/mL (≈ 5.61 µM); in [7], 4 µg/mL (≈ 11.2 µM); in data set [9], 2 µg/mL (≈ 5.61 µM). Further, the half-maximal inhibitory concentration (IC50) in data set [2] amounted to 105 µM; in [6], 5.89 µM. The same molecule gave a bioavailability in data set [10] of 40%. In data set [3], the PD50 was 2.1 mg/kg. The MIC in [5] and in [8] was over 8 µg/mL throughout. In addition, the concentration in data set [11] peaked (Cmax) at 1880 ng/mL. The Vd in [12] was 1.11 L/kg. In data set [13], the clearance came to 12.9 mL/min/kg. In [14], this molecule displayed an AUC of 8620 ng·h/mL. In data set [15], this molecule had a half-life of 1.58 h.
Take `NC(=O)[C@H]1CN(c2cc(F)c(C3CC[S+]([O-])CC3)c(F)c2)C(=O)O1` (stereo partly drawn): the MIC90 in data set [1], in [4], in data set [7] and in [9] was 2 µg/mL (≈ 5.58 µM) each time. Moreover, the figures for the IC50 in data set [2] and in data set [6] were 355 µM and 3.6 µM, respectively. For the same molecule, the bioavailability in [10] came out at 65%. For the same molecule, the PD50 in data set [3] was 1.1 mg/kg. The MIC in data set [5] and in [8] was over 8 µg/mL in each case. In data set [11], this molecule yielded a peak concentration (Cmax) of 4690 ng/mL. The Vd in [12] stood at 0.83 L/kg. In data set [13], this molecule came in with a clearance of 12.8 mL/min/kg. Moreover, the area under the curve (AUC) in data set [14] amounted to 15400 ng·h/mL. The half-life in [15] was 2.24 h.
